The term IC50 denotes the concentration needed to halve the response being measured. One may read the GI50 as the concentration giving 50% growth inhibition. Higher therefore signals lower sensitivity of the cells.

Structures are written as SMILES. Active and inactive are the calls of the source. No cut-off for these calls is given here.

This note sets out measurements from ChEMBL document CHEMBL1139878, “Rapid evolution of 6-phenylpurine inhibitors of protein kinase B through structure-based design” (J Med Chem, 2007).

Experiment [1] has as its target RAC-beta serine/threonine-protein kinase (Homo sapiens, UniProt P31751). The experiment is described as follows: Inhibition of PKBbeta by radiometric filter binding assay.
Experiment [2] deals with cAMP-dependent protein kinase (PKA) (Homo sapiens, UniProt P22694+P17612+P22612). Description: Inhibition of PKA by radiometric filter binding assay. The class given is protein assay.
The test system of another experiment is PC-3M. Description: Inhibition of PC3M cells by SRB assay after 96 hrs. Particulars: Homo sapiens. The experiment is classed as functional. (In general: In SRB staining, fixed cells bind dye roughly in proportion to their protein.)
Another experiment deals with HCT-116. Description: Inhibition of HCT116 cells by SRB assay after 96 hrs. The class given is functional. The following applies: Homo sapiens, HCT-116, 96 h.
Experiment [3] has as its system U-87 MG. The experiment is described as follows: Inhibition of U87MG cells by SRB assay after 96 hrs. The experiment is classed as functional, U-87MG ATCC. The following applies: Homo sapiens.
Experiment [4] deals with T1, Serine/threonine-protein kinase AKT (Homo sapiens, UniProt P31751+Q9Y243+P31749). The experiment is described as follows: Inhibition of GSK3-beta phosphorylation in PC3M cells after 1 hr by ELISA. The class given is functional, cell-based.
Experiment [5] deals with T1, Serine/threonine-protein kinase AKT. The experiment is described as follows: Inhibition of GSK3-beta phosphorylation in U87MG cells by ELISA. The following applies: u-87mg atcc. The experiment is classed as functional, cell-based.
Experiment [6] deals with U-87 MG. Description: Decrease in pGSK3-beta protein levels in U87MG cells after 1 hr by Western blotting. The following applies: Homo sapiens; U-87MG ATCC. The experiment is classed as functional, cell-based. The method in brief: (§1)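 U87MG glioblastoma cells were treated for 1 h across a titration of inhibitor concentrations. Phosphorylation states of PI3K-PKB-mTOR pathway components were then read out by Western blot with phospho-specific antibodies.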
Background: A western blot detects proteins with antibodies after separation by electrophoresis.

Experiment [7] relates to U-87 MG. The experiment is described as follows: Decrease in pS6 protein levels in U87MG cells after 1 hr by Western blotting. The experiment is classed as functional, cell-based. The following applies: Homo sapiens; U-87MG ATCC. The essentials:
as §1

In experiment [8] the test system is U-87 MG. The experiment is described as follows: Decrease in pFKHR protein levels in U87MG cells after 1 hr by Western blotting. The class given is functional, cell-based. Particulars: Homo sapiens; U-87MG ATCC. The method in brief:
as §1

For experiment [9], the system named is U-87 MG. Description: Increase in pSer473-PKB protein levels in U87MG cells after 1 hr by Western blotting. The experiment is classed as functional, cell-based. Particulars: Homo sapiens; U-87MG ATCC. The method in brief: as §1
A further experiment deals with T2, Cytochrome P450 1A2 (Homo sapiens, UniProt P05177).
T2 sequence (P05177 whole entry): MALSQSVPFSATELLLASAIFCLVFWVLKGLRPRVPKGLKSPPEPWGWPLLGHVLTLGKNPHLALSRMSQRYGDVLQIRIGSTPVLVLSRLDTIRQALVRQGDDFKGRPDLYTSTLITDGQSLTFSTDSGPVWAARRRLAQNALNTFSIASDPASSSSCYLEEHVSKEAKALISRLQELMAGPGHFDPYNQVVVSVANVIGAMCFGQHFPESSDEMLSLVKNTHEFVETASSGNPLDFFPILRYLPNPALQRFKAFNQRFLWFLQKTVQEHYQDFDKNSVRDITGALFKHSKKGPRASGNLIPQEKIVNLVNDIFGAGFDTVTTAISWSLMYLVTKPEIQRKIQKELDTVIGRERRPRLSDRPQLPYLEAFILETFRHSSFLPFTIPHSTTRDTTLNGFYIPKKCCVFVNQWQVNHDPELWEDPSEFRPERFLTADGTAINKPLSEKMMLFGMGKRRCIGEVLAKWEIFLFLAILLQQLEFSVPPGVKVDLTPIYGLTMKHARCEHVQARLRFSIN
Description: Inhibition of CYP1A2. The experiment is classed as ADME.

Another experiment addresses Cytochrome P450 2C9 (Homo sapiens, UniProt P11712). The experiment is described as follows: Inhibition of CYP2C9. The experiment is classed as ADME.
For a further experiment, the target named is Cytochrome P450 2D6 (Homo sapiens, UniProt P10635). The experiment is described as follows: Inhibition of CYP2D6. The experiment is classed as ADME.
Chain of Cytochrome P450 2D6 (P10635 whole entry): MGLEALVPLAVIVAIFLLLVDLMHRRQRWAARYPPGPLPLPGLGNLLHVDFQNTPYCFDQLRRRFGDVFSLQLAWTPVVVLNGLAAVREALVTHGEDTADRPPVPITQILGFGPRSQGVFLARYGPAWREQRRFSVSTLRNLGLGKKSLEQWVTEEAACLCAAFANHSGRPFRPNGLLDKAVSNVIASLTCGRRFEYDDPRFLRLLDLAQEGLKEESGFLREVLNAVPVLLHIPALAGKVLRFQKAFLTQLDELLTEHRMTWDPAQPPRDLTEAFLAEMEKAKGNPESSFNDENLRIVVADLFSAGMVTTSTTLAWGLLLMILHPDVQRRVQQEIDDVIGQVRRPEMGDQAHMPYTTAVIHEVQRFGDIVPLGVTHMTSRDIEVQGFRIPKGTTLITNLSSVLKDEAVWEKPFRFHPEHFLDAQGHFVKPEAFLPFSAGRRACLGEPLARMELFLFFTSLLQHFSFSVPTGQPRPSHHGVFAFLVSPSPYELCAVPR
In the next experiment the target is Cytochrome P450 3A4 (Homo sapiens, UniProt P08684). Description: Inhibition of CYP3A4. The experiment is classed as ADME.
Chain of Cytochrome P450 3A4 (P08684 whole entry): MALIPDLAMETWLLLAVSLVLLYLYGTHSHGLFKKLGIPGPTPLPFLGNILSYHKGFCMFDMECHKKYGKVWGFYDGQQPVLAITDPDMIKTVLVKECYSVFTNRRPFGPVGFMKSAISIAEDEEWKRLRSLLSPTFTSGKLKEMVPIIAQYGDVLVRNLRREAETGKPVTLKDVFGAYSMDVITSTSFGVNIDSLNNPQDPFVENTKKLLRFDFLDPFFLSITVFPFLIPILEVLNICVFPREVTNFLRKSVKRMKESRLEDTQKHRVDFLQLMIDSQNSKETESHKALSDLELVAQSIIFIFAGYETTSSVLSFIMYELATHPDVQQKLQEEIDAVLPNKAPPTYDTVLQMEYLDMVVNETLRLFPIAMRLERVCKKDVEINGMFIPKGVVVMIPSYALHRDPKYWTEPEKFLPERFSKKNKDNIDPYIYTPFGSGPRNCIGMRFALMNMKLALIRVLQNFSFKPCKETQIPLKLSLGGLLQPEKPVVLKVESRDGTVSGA
A further experiment concerns the target Cytochrome P450 2C19 (Homo sapiens, UniProt P33261). The experiment is described as follows: Inhibition of CYP2C19. The experiment is classed as ADME.

Chain of RAC-beta serine/threonine-protein kinase (P31751 whole entry): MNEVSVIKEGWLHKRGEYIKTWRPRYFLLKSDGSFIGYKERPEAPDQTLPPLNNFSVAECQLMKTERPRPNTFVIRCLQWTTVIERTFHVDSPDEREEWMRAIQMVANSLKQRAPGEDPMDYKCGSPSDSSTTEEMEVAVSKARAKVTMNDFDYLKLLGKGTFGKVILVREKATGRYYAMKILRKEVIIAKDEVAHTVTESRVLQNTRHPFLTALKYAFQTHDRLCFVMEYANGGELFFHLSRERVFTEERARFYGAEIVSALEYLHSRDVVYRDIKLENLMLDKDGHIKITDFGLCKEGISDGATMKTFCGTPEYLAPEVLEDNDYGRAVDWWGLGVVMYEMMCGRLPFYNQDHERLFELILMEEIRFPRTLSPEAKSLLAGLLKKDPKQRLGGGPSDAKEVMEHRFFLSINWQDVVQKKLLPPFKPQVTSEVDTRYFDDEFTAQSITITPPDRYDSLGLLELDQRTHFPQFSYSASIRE
Chain of Cytochrome P450 2C19 (P33261 whole entry): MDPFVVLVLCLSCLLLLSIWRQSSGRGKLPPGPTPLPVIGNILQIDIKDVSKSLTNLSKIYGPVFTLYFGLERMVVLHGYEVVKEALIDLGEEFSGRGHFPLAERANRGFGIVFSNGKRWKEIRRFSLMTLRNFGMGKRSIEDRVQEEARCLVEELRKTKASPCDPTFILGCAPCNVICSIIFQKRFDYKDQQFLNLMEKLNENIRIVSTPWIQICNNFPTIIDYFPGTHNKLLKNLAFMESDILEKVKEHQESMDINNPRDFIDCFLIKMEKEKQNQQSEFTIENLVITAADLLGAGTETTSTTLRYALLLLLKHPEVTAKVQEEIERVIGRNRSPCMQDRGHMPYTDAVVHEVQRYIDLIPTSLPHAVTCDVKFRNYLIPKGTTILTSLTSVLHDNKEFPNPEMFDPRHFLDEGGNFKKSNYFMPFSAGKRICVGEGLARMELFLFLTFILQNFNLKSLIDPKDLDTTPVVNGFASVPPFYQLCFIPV
Chain of Cytochrome P450 2C9 (P11712 whole entry): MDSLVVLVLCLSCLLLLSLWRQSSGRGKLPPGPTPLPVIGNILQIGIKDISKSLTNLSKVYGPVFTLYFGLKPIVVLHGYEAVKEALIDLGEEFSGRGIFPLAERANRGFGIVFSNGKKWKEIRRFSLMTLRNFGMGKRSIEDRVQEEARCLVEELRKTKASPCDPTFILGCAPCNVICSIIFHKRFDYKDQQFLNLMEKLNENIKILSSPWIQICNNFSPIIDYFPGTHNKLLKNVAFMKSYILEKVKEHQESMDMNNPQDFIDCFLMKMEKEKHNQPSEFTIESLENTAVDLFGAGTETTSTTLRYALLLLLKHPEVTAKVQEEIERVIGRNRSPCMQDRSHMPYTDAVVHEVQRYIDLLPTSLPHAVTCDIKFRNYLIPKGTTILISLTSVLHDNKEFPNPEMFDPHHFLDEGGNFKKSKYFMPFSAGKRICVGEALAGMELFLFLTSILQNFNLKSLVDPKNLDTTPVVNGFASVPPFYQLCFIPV

As to `CNCc1ccc(-c2ncnc3[nH]cnc23)cc1`, the results for the half-maximal inhibitory concentration (IC50) in experiment [1] and in [2] were 6.9 µM and 5.2 µM, respectively. Also, the GI50 in the experiment on PC-3M is over 50 µM.

On to `CNC(c1ccc(Cl)cc1)c1ccc(-c2ncnc3[nH]cnc23)cc1` (centres undefined), for which the results for the IC50 in experiment [1] and in experiment [2] were 0.01 µM and 0.015 µM, respectively. Also, in the experiment with PC-3M, the concentration for 50% growth inhibition (GI50) worked out at 16 µM.

As for `NC(Cc1ccccc1)c1ccc(-c2ncnc3[nH]cnc23)cc1` (centres undefined), the half-inhibitory concentration (IC50) in experiment [1] came to 0.43 µM; in experiment [2], 0.61 µM. This molecule had a 50% growth inhibitory concentration (GI50) in the experiment with PC-3M of 32 µM.

In experiment [1], `NCCc1ccc(-c2ncnc3[nH]cnc23)cc1` came in with an IC50 of 9.5 µM.

As to `NC(c1ccccc1)c1ccc(-c2ncnc3[nH]cnc23)cc1` (centres undefined), the IC50 in [1] came out at 0.4 µM. The molecule further returned a concentration for 50% growth inhibition (GI50) in the experiment on PC-3M of 32 µM.

For `Clc1ccc(C2(c3ccc(-c4ncnc5[nH]cnc45)cc3)CCNCC2)cc1`, the IC50 in [2] was 0.033 µM; in [4] it was 6 µM; in experiment [5], 1.9 µM; on Cytochrome P450 1A2, over 10 µM; at Cytochrome P450 2C9, over 10 µM; on Cytochrome P450 2D6, over 10 µM. Further, the IC50 against Cytochrome P450 3A4 came to 10 µM; against Cytochrome P450 2C19, 1.6 µM. Also, the GI50 was determined as 4.5 µM in the experiment with PC-3M, 5.7 µM in the experiment on HCT-116 and 8.7 µM with U-87 MG [3]. For the same molecule, the result in the experiment on U-87 MG [6], with U-87 MG [7], in the experiment with U-87 MG [8] and in the experiment with U-87 MG [9] was Active.

Take `CNCc1cccc(-c2ncnc3[nH]cnc23)c1`: the IC50 is 1.6 µM in experiment [1] and 5.5 µM in experiment [2]. The GI50 in the experiment on PC-3M was over 50 µM.

In turn, `NC(c1ccc(Cl)cc1)c1ccc(-c2ncnc3[nH]cnc23)cc1` (centres undefined) showed an IC50 in experiment [1] of 0.009 µM. Also, halving of growth in the experiment on PC-3M (GI50) required 28 µM.

The molecule `NCCc1cccc(-c2ncnc3[nH]cnc23)c1` yielded an IC50 in experiment [1] of 3.2 µM. In the experiment on PC-3M, the GI50 is over 50 µM.
